Data from ChEMBL document CHEMBL2073766, “Effects of grapefruit juice and orange juice components on P-glycoprotein- and MRP2-mediated drug efflux” (Br J Pharmacol, 2004).

Tests used:
Assay type in all cases: functional, cell-based
[1] = target: T1, ATP-dependent translocase ABCB1 (Homo sapiens, UniProt P08183); experiment: TP_TRANSPORTER: increase in saquinavir intracellular accumulation in the presence of Probenecid at 5mM in LLC-GA5-COL150 cells; conditions: pig, llc-ga5-col150, 5000 µM
Procedure, shortened: (§1)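 LLC-GA5-COL150 (human MDR1-transfected LLC-PK1; colchicine withdrawn 6 h before assay) and LLC-PK1 control cells were grown 3 days in four-well dishes. Uptake of 5 µM [¹⁴C]saquinavir ± inhibitor ran 90 min in pH 7.4 HEPES buffer at 37°C and was stopped with ice-cold washes. Cell/medium ratio was normalised to Lowry protein. Potentiation ratio = % of control (MDR1 cells) / % of control (LLC-PK1) × 100; mean ± s.e.m. of three experiments.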

[2] = target: T1, ATP-dependent translocase ABCB1; experiment: TP_TRANSPORTER: increase in Vinblastine intracellular accumulation in the presence of Probenecid at 5mM in LLC-GA5-COL150 cells; conditions: pig, llc-ga5-col150, 5000 µM
Procedure, shortened: (§2)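 LLC-GA5-COL150 (LLC-PK1 transfected with human MDR1; grown with 150 ng ml⁻¹ colchicine, withdrawn 6 h before assay) and parental LLC-PK1 seeded in four-well dishes and grown 3 days. Cells were incubated 90 min with 20 nM [³H]vinblastine ± inhibitor in HEPES buffer, pH 7.4, 37°C, then washed in ice-cold buffer. Read-out was cell/medium ratio per mg protein (Lowry) by scintillation. Uptake potentiation ratio = % of control in transfectant / % of control in LLC-PK1 × 100; mean ± s.e.m., n=3.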

[3] = target: T1, ATP-dependent translocase ABCB1; experiment: TP_TRANSPORTER: increase in saquinavir intracellular accumulation in the presence of Nobiletin at 20uM in LLC-GA5-COL150 cells; conditions: pig, llc-ga5-col150, 20 µM; procedure, shortened: as §1
[4] = target: T1, ATP-dependent translocase ABCB1; experiment: TP_TRANSPORTER: increase in Vinblastine intracellular accumulation of Nobiletin at a concentration of 20uM in LLC-GA5-COL150 cells; conditions: pig, llc-ga5-col150, 20 µM; procedure, shortened: as §2
[5] = target: T1, ATP-dependent translocase ABCB1; experiment: TP_TRANSPORTER: increase in saquinavir intracellular accumulation in the presence of Sulfinpyrazone at 5mM in LLC-GA5-COL150 cells; conditions: pig, llc-ga5-col150, 5000 µM; procedure, shortened: as §1
[6] = target: T1, ATP-dependent translocase ABCB1; experiment: TP_TRANSPORTER: increase in Vinblastine intracellular accumulation in the presence of Sulfinpyrazone at 5mM in LLC-GA5-COL150 cells; conditions: pig, llc-ga5-col150, 5000 µM; procedure, shortened: as §2
[7] = target: T1, ATP-dependent translocase ABCB1; experiment: TP_TRANSPORTER: increase in Vinblastine intracellular accumulation in the presence of Bergamottin at 20uM in LLC-GA5-COL150 cells; conditions: pig, llc-ga5-col150, 20 µM; procedure, shortened: as §2
[8] = target: T1, ATP-dependent translocase ABCB1; experiment: TP_TRANSPORTER: increase in Vinblastine intracellular accumulation in the presence of MK-571 at 50uM in LLC-GA5-COL150 cells; conditions: pig, llc-ga5-col150, 50 µM; procedure, shortened: as §2
[9] = target: T1, ATP-dependent translocase ABCB1; experiment: TP_TRANSPORTER: increase in saquinavir intracellular accumulation of Tangeretin at a concentration of 20uM in LLC-GA5-COL150 cells; conditions: pig, llc-ga5-col150, 20 µM; procedure, shortened: as §1
[10] = target: T1, ATP-dependent translocase ABCB1; experiment: TP_TRANSPORTER: increase in Vinblastine intracellular accumulation of Tangeretin at a concentration of 20uM in LLC-GA5-COL150 cells; conditions: pig, llc-ga5-col150, 20 µM; procedure, shortened: as §2
[11] = target: T1, ATP-dependent translocase ABCB1; experiment: TP_TRANSPORTER: increase in saquinavir intracellular accumulation of 6',7'-Dihydroxybergamottin at a concentration of 20uM in LLC-GA5-COL150 cells; conditions: pig, llc-ga5-col150, 20 µM; procedure, shortened: as §1
[12] = target: T1, ATP-dependent translocase ABCB1; experiment: TP_TRANSPORTER: increase in Vinblastine intracellular accumulation of 6',7'-Dihydroxybergamottin at a concentration of 20uM in LLC-GA5-COL150 cells; conditions: pig, llc-ga5-col150, 20 µM; procedure, shortened: as §2

T1 sequence (P08183 whole entry): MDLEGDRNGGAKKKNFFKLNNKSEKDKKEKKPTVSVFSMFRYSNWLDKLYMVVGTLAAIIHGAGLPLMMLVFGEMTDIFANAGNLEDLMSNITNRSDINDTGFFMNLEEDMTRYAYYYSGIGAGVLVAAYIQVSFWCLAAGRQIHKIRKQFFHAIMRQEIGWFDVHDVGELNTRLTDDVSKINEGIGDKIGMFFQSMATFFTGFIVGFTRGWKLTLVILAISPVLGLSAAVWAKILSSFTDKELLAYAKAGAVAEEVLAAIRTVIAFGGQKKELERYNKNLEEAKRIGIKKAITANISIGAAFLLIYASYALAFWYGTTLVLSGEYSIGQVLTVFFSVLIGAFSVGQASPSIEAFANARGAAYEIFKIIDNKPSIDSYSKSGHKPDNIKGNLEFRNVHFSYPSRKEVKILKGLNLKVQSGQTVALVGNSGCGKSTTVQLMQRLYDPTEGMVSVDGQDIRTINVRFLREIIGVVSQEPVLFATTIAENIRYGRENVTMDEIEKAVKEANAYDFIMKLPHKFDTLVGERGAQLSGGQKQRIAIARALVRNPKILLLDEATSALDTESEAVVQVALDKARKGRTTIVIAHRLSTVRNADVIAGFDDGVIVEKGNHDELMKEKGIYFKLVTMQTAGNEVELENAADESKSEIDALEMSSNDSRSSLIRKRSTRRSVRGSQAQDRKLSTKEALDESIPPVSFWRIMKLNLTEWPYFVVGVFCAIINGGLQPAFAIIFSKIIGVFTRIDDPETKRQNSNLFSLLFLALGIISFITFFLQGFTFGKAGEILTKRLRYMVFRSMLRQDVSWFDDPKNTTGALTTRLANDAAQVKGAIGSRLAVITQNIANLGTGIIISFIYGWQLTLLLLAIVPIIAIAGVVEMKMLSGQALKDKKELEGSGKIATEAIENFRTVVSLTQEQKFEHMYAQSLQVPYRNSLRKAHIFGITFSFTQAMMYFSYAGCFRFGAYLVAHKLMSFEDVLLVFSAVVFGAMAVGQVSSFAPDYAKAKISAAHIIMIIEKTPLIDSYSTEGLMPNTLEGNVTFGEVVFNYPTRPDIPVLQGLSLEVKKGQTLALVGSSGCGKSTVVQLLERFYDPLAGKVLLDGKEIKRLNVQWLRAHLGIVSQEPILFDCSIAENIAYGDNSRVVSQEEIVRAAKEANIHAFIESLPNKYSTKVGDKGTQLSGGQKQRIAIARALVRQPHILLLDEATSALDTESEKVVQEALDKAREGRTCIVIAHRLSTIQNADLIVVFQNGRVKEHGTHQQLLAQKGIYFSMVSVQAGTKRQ

CCCN(CCC)S(=O)(=O)c1ccc(C(=O)O)cc1 [PROBENECID]
Activity [1]: is not an inhibitor [-]
Activity [2]: is not an inhibitor [-]

COc1ccc(-c2cc(=O)c3c(OC)c(OC)c(OC)c(OC)c3o2)cc1OC [NOBILETIN]
Activity [3]: is not an inhibitor [-]
Activity [4]: inhibitor [+]

O=C1C(CC[S+]([O-])c2ccccc2)C(=O)N(c2ccccc2)N1c1ccccc1 (configuration not stated) [SULFINPYRAZONE]
Activity [5]: is not an inhibitor [-]
Activity [6]: is not an inhibitor [-]

CC(C)=CCC/C(C)=C/COc1c2ccoc2cc2oc(=O)ccc12 [BERGAMOTTIN]
Activity [7]: is not an inhibitor [-]

CN(C)C(=O)CCSC(SCCC(=O)O)c1cccc(/C=C/c2ccc3ccc(Cl)cc3n2)c1 (configuration not stated) [MK-571]
Activity [8]: is not an inhibitor [-]

COc1ccc(-c2cc(=O)c3c(OC)c(OC)c(OC)c(OC)c3o2)cc1 [TANGERETIN]
Activity [9]: inhibitor [+]
Activity [10]: inhibitor [+]

C/C(=C\COc1c2ccoc2cc2oc(=O)ccc12)CC[C@@H](O)C(C)(C)O
Activity [11]: inhibitor [+]
Activity [12]: inhibitor [+]
